Screening data: PubChem BioAssay, The Scripps Research Institute Molecular Screening Center
IDE act: activators of human insulin-degrading enzyme in cells; P14735; HEK cells, FAbeta-B cleavage, fluorescence polarization; 0% vehicle, 100% cell-free pure enzyme wells; activation, % at 5.96 µM; hit rate 0.073% among 340,000; AID 493087;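 active = activation above the mean of all tested compounds plus 3 SD, set per screening campaign, cut at about 17% in these data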
procasp7 counter: counter-screen for procaspase-3 activators: activators of human procaspase-7; P55210; recombinant procaspase-7, Ac-DEVD-pNA absorbance 405 nm; D23A/D198A/D206A triple mutant, cannot self-cleave; scale: DMSO 0, 5 µM enzyme 100; activation, % at 8.5 µM; hit rate 0.093% among 330,000; AID 463210;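 active = percent activation above the screen-wide mean plus 3 SD, cut at about 25% in these data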
Target sequence (P55210 whole entry D23A/D198A/D206A): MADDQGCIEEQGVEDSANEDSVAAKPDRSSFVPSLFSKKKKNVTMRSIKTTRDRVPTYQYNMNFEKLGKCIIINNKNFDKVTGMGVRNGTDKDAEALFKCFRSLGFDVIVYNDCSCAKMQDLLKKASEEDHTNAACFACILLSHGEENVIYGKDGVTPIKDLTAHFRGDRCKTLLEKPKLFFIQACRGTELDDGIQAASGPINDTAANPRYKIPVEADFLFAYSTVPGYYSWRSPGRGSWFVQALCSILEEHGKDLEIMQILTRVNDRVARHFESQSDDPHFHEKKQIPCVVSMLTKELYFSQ
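Replicates: singlicate. Assay system: Procaspase-7 triple mutant (PC-7 D3A). Signal: 405 nm absorbance of p-nitroaniline. Times: 1 h preincubation, 2 h reaction. Buffer or medium: Zinc-free HEPES pH 7.4 with 300 mM NaCl, 0.01% Triton X-100. Also added: DEVD-pNA substrate. Benchmarks: DMSO wells as 0%, DMSO with 5 µM added PC-7 as 100%.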
TPT1 inhibitor: blocks Candida albicans tRNA 2'-phosphotransferase | recombinant caTPT1, FP RNA substrate dephosphorylation | inhibition, % at 5 µM | hit rate 0.81% among 300,000 | AID 1962;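 active = inhibition above the mean of all tested compounds plus 3 SD, set per screening campaign, cut at about 24% in these data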
IDE inh: inhibitors of human insulin-degrading enzyme in cells; inhibition, % at 5.59 µM; hit rate 0.41% among 320,000; P14735; HEK cells, FAbetaB cleavage, fluorescence polarization;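 active = percent inhibition above the average of all tested compounds plus 3 SD, set per screening campaign, cut at about 16% in these data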;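 note: IDE supplied by intact live HEK cells; FP after avidin binding of uncleaved biotin substrate so inhibition keeps polarization high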
proCasp3 act: procaspase-3 (human) activation; P42574; activation, % at 8.5 µM; recombinant procaspase-3 D3A, Ac-DEVD-pNA absorbance 405 nm; AID 463141; hit rate 0.11% among 330,000;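 active = activation above the mean of all tested compounds plus 3 SD, cut at about 21% in these data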
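Test system: Procaspase-3 D3A mutant; medium: Zinc-free HEPES/NaCl buffer with 0.01% Triton X-100 at pH 7.4; reagent: DEVD-pNA substrate; doses: one concentration, 8.5 µM nominal, 0.8% DMSO; times: 1 h preincubation plus 2 h reaction at 25 °C; signal: Epi-absorbance at 405 nm of released p-nitroaniline, 0 and 120 min; replicates: singlicate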
caTPT1 confirm: TPT1 (C. albicans) inhibition, confirmation. hit rate 74% among 2,400. shares compounds with TPT1 inhibitor. AID 2149. inhibition, % at 5 µM. recombinant caTPT1, fluorescence polarization, RNase T1 coupled;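 active = inhibition above the primary screen limit, the mean inhibition of all tested compounds plus 3 SD, cut at about 25% in these data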
RNase T1 inh: RNase T1 inhibition in TPT1 counter-screen. shares compounds with TPT1 inhibitor. RNase T1 cleavage, fluorescence polarization, 1536-well. inhibition, % at 5 µM. hit rate 83% among 2,400;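 active = inhibition above the solvent-only control well mean plus 3 SD, limit set per screening run, cut at about 23% in these data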;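 note: inhibitors block cleavage so intact labeled substrate keeps polarization high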
Target sequence (P00651 whole entry, looked up): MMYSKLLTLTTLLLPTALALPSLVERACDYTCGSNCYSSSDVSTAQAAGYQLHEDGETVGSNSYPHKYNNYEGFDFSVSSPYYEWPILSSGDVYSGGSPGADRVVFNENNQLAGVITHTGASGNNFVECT
Numbers stand for hits; – = inactive; · = no result shown. Shown are actives, neighbours in structure and some others; about 1.2% of the full set was active somewhere.

SMILES | IDE act | procasp7 counter | TPT1 inhibitor | IDE inh | proCasp3 act | caTPT1 confirm | RNase T1 inh
COc1ccc(/C=C2\CCC(C3CCCC3)C2=O)c(OC)c1 (stereo not drawn) | – | – | – | – | – | · | ·
COC1=C/C(=C/c2c(N)n3cc(C)sc3nc2=O)C=CC1=O | – | – | 81 | – | – | 127 | 128
COc1ccc(-n2ccnc2SCC(=O)NCc2ccc(F)cc2)c(OC)c1 | – | – | – | – | – | · | ·
Cc1occc1C(=O)/C(C#N)=C/c1ccc(O)c(Br)c1 | – | – | 112.9 | – | – | 169.4 | 160.8
CC(C)N1CCc2c(sc(NC(=O)CCc3ccccc3)c2C(N)=O)C1 | – | – | – | – | – | · | ·
N#Cc1c(Sc2ncc(C(F)(F)F)cc2Cl)nsc1C/C=N\OCc1ccccc1Br | – | – | 55 | – | – | 35 | 37
Cc1cccc(/C=C\c2nc3ccccc3c(=O)[nH]2)c1 | – | – | – | – | – | · | ·
Cc1nn(CC(=O)c2ccc(Br)s2)c(C)c1[N+](=O)[O-] | – | – | 33 | – | – | 49 | 63
O=C(COC(=O)c1ccc(F)c(S(=O)(=O)N2CCOCC2)c1)NC1CC1 | – | – | · | – | – | · | ·
O=C(N/C=C/c1ccco1)OCc1ccccc1 | – | – | 31 | – | – | – | 31
C=CCN1C(=O)C2(NC(=O)c3ccccc3N2)c2ccccc21 (stereo not drawn) | – | – | – | – | – | · | ·
CSc1nc(-c2ccccc2)nc(SC)c1C(C)=O | – | – | 26 | – | – | – | –
CCCCCC(O)CCC(=O)NNC1=CC(=O)CC(C)(C)C1 (stereo not drawn) | – | – | 68.9 | – | – | – | –
C=CCN1C(=O)C2(NNc3ccccc3O2)c2ccccc21 (stereo not drawn) | – | – | 85 | – | – | 103 | 107
O=c1[nH]c2cc3c(cc2cc1CN(Cc1cccs1)Cc1nnnn1Cc1ccco1)OCCO3 | – | – | 30.9 | – | – | – | –
O=C(OCCN1C(=O)c2ccccc2C1=O)c1cc(S(=O)(=O)N2CCOCC2)ccc1Cl | – | – | – | – | – | · | ·
CCc1nnc(NS(=O)(=O)c2ccc(N/C=C(\C=O)c3nc4cc(Cl)ccc4o3)cc2)s1 | – | – | 80.5 | – | – | – | –
Cc1cccc(N2CCN(C(=O)c3ccc4nccnc4c3)CC2C)c1 (stereo not drawn) | – | – | · | – | – | · | ·
COc1ccc2nc(Nc3nc(C)c(CCC(C)C)c(=O)[nH]3)nc(C)c2c1 | – | – | 25 | – | – | – | –
O=C(NCC1CCCO1)C(=O)N/N=C/c1c(F)cccc1Cl (stereo not drawn) | – | – | – | – | – | · | ·
CC(C(=O)O)N1C(=O)/C(=C/c2cccn2C)SC1=S (stereo not drawn) | – | – | 96 | – | – | 105 | 118
CN1c2ccccc2C(=O)NC1c1ccc(Cl)cc1 (stereo not drawn) | – | – | – | – | – | · | ·
Cc1cc(C)c2nc(NNC(=O)c3cc(=O)c4ccccc4o3)sc2c1 | – | – | 24.9 | – | – | 27.1 | 40.8
CCC1=[N+](CC(=O)c2ccc(C)cc2)CCn2cccc21 | – | – | 61 | – | – | – | –
CCCC(NC(=O)c1c(C)noc1C)C12CC3CC(CC(C3)C1)C2 (stereo not drawn) | – | – | 81 | – | – | 25 | 35
SMILES | IDE act | procasp7 counter | TPT1 inhibitor | IDE inh | proCasp3 act | caTPT1 confirm | RNase T1 inh
O=[N+]([O-])c1ccc(Sc2ncc3ccccn23)nc1 | – | – | – | – | – | · | ·
COc1cc(/C=C(\C#N)c2nc(-c3cc4ccccc4oc3=O)cs2)ccc1O | – | – | 38 | – | – | 52 | 58
Cc1cc(C(=O)OCC(=O)c2ccc(Br)s2)c(C)o1 | · | – | 30 | – | – | – | –
N#Cc1c(-c2ccccc2)nc(SCC(=O)N(c2ccccc2)c2ccccc2)[nH]c1=O | – | – | 34 | – | – | – | –
CN(C)c1ccc(C=C2SC(=S)NC2=O)cc1 | – | · | · | · | · | · | ·
O=C1c2ccccc2C(=O)N1Cc1ccco1 | – | – | – | – | – | · | ·
O=C1c2cccnc2C(=O)N1Cc1ccc(S(=O)(=O)N2CCN(c3ccccc3)CC2)cc1 | – | – | – | – | – | · | ·
O=C1/C(=C/c2c[nH]c3ccccc23)CCC/C1=C\c1c[nH]c2ccccc12 | – | – | 51 | – | – | 147 | 137
CCN1C(=O)CS/C1=C(\C#N)S(=O)(=O)c1ccccc1 | – | – | 104 | – | – | 80 | 90
CC(C)N1CCc2c(sc(NC(=O)Cc3ccccc3)c2C(N)=O)C1 | – | – | – | – | – | · | ·
O=C1Nc2cc(C(=O)N3CCN(c4ccccc4F)CC3)ccc2NC1CSCc1ccccc1F (stereo not drawn) | · | – | 134.4 | – | – | 91.0 | 98.7
C=CCNC(=O)CN1C(=O)C2C3c4ccccc4C(c4ccccc43)C2C1=O (stereo not drawn) | – | – | – | – | – | · | ·
CCOC(=O)c1c(CSC(=N)N)n(C)c2cc(Br)c(OC(C)=O)cc12 | – | – | – | – | – | · | ·
Cc1cccc(C)c1NC(=O)CN(C)C(=O)c1cccc(NS(=O)(=O)c2ccccc2)c1 | – | – | – | – | – | · | ·
Cc1cc(O)c(C(=O)/C=C/c2ccc(Cl)cc2)c(=O)o1 | – | – | 36 | – | – | – | –
O=c1c2ccccc2nc2c3ccccc3c(NCCN3CCOCC3)nn12 | · | – | – | – | – | · | ·
c1ccc(-c2nnc(SCc3nc4ccccc4[nH]3)n2Cc2ccco2)nc1 | – | – | – | – | – | · | ·
CN1CCS/C1=C\C=C1/SC(=S)N(CC(=O)O)C1=O | – | · | · | · | · | · | ·
C/C(=N\Nc1ccc([N+](=O)[O-])cc1)c1ccc(N2CCOCC2)cc1 | – | – | 31 | – | – | 46 | 53
O=C(NC(=O)c1ccccc1)C1=C(N2CCCC2)COC1=O | – | – | · | – | – | · | ·
COCCCNC(=O)N1c2ccccc2Sc2ccccc21 | – | – | 25 | – | – | – | –
CCOC(=O)/C(=C\Nc1ccccc1C(F)(F)F)Sc1ncc(C(F)(F)F)cc1Cl | – | – | – | – | – | · | ·
CCCCOc1ccc(C(=O)NCC(=O)N2CC(C)CC(C)C2)cc1 (stereo not drawn) | – | – | · | – | – | · | ·
CCOC(=O)c1sc(NCc2ccco2)c(-c2nc3ccccc3s2)c1N | – | – | 26 | – | – | 28 | 39
CCOc1cc(/C=C2/C(=O)ON=C2C)cc(Br)c1O | – | – | 40 | – | – | 111 | 122
CC1=C(C#N)C(=O)N(C2CCS(=O)(=O)C2)C(=O)/C1=C\c1ccco1 (stereo not drawn) | · | – | 74 | – | – | 85 | –
CCOc1ccc(C(C(=O)NC(C)(C)C)N(CCOC)C(=O)CCC(=O)Nc2ccccn2)cc1 (stereo not drawn) | – | – | – | – | – | · | ·
